# In ChEMBL document CHEMBL4715835, “Lipidic synthetic alkaloids as SK3 channel modulators. Synthesis and biological evaluation of 2-substituted tetrahydropyridine derivatives with potential anti-metastatic activity” (Eur J Med Chem, 2020):
# Calls of active or inactive are those of the source. No cut-off for these calls is given here.
# Experiments:
# [1] = system: MDA-MB-435; assay: Toxicity in human MDA-MB-435 cells assessed as mortality at 3 uM measured after 24 hrs by MTT assay relative to control; assay type: cell-based; conditions: mda-mb-435, 24 h
# In short: (§1)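 MTT viability assay: about 4 × 10⁴ MDA-MB-435s cells seeded in triplicate with the molecules (tested series 100 nM, 300 nM, 1 µM, 3 µM, 10 µM) and kept 24 h at 37 °C. Medium was then removed and cells incubated 45 min at 37 °C with tetrazolium salt, which viable cells reduce to formazan. Results given as % mortality.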
# [2] = system: MDA-MB-435; assay: Toxicity in human MDA-MB-435 cells assessed as mortality at 1 uM measured after 24 hrs by MTT assay relative to control; assay type: cell-based; conditions: mda-mb-435, 24 h; in short: as §1
# [3] = Toxicity in human Huh-7 cells assessed as reduction in cell number after 48 hrs by Hoechst 33342 staining based assay
# In short: (§2)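 4000 cells per well. Cells exposed 24 h after seeding to 6 concentrations ([…]) for 48 h. They were then fixed in cold 90% ethanol/5% acetic acid for 20 min and nuclei stained with Hoechst 33342. Plates imaged on a high-content reader. IC₅₀ calculated; normal diploid skin fibroblasts served as control cells.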
# [4] = Toxicity in human Caco-2 cells assessed as reduction in cell number after 48 hrs by Hoechst 33342 staining based assay; in short: as §2
# [5] = Toxicity in human MDA-MB-231 cells assessed as reduction in cell number after 48 hrs by Hoechst 33342 staining based assay; in short: as §2
# [6] = Toxicity in human HCT-116 cells assessed as reduction in cell number after 48 hrs by Hoechst 33342 staining based assay; in short: as §2
# [7] = Toxicity in human NCI-H727 cells assessed as reduction in cell number after 48 hrs by Hoechst 33342 staining based assay; in short: as §2
# [8] = Toxicity in human skin fibroblasts assessed as reduction in cell number after 48 hrs by Hoechst 33342 staining based assay; assay type: tissue-based, Fibroblast; in short: as §2
# [9] = Toxicity in human MCF7 cells assessed as reduction in cell number after 48 hrs by Hoechst 33342 staining based assay; in short: as §2
# [10] = Toxicity in human PC-3 cells assessed as reduction in cell number after 48 hrs by Hoechst 33342 staining based assay; in short: as §2
# [11] = system: MDA-MB-435; assay: Toxicity in human MDA-MB-435 cells assessed as mortality at 10 uM measured after 24 hrs by MTT assay relative to control; assay type: cell-based; conditions: mda-mb-435, 24 h; in short: as §1
# [12] = system: MDA-MB-435; assay: Antimetastatic activity against human MDA-MB-435 cells assessed as reduction in cell migration at 1 uM after 24 hrs by […] relative to control; assay type: functional; design: scale not given: the % may be the effect or the level left
# [13] = biological target: ORAI1/STIM1 (Homo sapiens) (UniProt Q96D31+Q13586); assay: Inhibition of STIM1/Orai1 (unknown origin) expressed in HEK293 cells assessed as reduction in Ca2+-release activated Ca2+ entry current at 2 uM by whole cell patch clamp electrophysiological method; assay type: cell-based
# Sequence of ORAI1/STIM1 (Homo sapiens) (Q13586 23-685 partner limits assumed): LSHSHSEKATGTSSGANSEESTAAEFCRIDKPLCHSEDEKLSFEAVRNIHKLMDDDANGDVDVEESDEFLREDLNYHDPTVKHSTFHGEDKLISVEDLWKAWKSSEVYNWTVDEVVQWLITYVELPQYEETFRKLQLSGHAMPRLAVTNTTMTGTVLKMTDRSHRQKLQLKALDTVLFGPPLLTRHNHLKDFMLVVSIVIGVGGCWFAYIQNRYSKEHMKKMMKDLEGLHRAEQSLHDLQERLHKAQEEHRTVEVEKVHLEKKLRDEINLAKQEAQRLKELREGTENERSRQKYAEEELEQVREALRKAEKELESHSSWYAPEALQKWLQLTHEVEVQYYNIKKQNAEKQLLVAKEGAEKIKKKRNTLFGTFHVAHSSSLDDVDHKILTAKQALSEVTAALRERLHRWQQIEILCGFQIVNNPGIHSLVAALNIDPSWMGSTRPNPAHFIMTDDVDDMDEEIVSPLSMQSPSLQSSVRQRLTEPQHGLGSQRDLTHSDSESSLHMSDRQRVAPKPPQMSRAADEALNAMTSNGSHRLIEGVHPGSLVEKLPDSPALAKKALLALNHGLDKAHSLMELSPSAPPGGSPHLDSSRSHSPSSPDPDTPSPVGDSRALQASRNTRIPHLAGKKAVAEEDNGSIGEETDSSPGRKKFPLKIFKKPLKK
# Sequence of ORAI1/STIM1 (Homo sapiens) (Q96D31 whole entry): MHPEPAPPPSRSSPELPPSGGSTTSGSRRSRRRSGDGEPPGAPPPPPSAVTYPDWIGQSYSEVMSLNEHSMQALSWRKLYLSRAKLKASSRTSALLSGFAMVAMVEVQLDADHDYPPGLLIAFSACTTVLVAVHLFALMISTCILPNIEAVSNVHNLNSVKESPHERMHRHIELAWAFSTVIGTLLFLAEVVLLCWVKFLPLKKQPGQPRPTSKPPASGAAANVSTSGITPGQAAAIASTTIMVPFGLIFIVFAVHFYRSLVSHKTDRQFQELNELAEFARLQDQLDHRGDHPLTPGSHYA
# [14] = system: MDA-MB-435; assay: Effect on calcium influx in human MDA-MB-435 cells harboring siRNA and siOrai1 at 300 nM measured after 1 hr by Fura2-AM dye based fluorescence assay; assay type: functional, cell-based
# In short: (§3)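 Constitutive Ca²⁺ entry in MDA-MB-435s shRD or shSK3 cells, measured 48 h after transfection with 30 nM siOrai1 or siCTL. Cells were treated 1 h with compound and loaded with Fura2-AM for 45 min at 37 °C. They were then resuspended in Ca²⁺-free solution for 20 s before 2 mM CaCl₂ was added. Emission read at 510 nm with 340/380 nm excitation. Steady-state signal normalized to control. Three experiments in triplicate.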
# [15] = biological target: Small conductance calcium-activated potassium channel protein 3 (Homo sapiens) (UniProt Q9UGI6); assay: Inhibition of SK3 (unknown origin) expressed in HEK293 cells assessed as reduction in channel current at 2 uM with 0 mV holding potential in presence of -apamin by patch clamp electrophysiological method; assay type: cell-based
# Sequence of Small conductance calcium-activated potassium channel protein 3 (Homo sapiens) (Q9UGI6 whole entry): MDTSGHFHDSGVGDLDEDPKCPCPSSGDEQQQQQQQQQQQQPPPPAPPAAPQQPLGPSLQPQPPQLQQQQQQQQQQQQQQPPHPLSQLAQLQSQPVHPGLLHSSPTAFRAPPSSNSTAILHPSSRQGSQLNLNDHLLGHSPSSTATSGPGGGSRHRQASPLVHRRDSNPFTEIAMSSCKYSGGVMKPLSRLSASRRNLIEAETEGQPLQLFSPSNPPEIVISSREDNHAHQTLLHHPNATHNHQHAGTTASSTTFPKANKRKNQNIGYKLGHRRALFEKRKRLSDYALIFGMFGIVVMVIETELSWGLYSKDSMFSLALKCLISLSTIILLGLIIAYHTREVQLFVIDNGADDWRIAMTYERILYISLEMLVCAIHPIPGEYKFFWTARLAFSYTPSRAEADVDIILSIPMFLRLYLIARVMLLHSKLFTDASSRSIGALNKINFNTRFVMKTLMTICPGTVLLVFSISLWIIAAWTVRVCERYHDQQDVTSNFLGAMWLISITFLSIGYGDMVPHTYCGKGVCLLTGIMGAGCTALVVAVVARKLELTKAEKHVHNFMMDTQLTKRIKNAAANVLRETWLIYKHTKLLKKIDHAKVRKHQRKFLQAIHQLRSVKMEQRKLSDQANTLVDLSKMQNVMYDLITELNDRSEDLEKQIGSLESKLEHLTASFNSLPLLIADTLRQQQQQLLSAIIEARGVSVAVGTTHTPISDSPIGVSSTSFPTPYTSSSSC
# In short: (§4)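 Patch clamp on HEK-293 cells stably expressing SK3 (lentiviral). Compound added acutely; DMSO/methanol was the vehicle, and runs with or without apamin. Ramp from −80 to +80 mV, holding at 0 mV, 500 ms ramps at 4 s intervals. Current analyzed at 0 mV to minimize chloride currents, followed as a time course. Pipette solution adjusted to pH 7.2 with KOH.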
# [16] = biological target: Small conductance calcium-activated potassium channel protein 3 (Homo sapiens) (UniProt Q9UGI6); assay: Inhibition of SK3 (unknown origin) expressed in HEK293 cells assessed as reduction in channel current at 2 uM with 0 mV holding potential by patch clamp electrophysiological method; assay type: cell-based; in short: as §4
# [17] = system: MDA-MB-435; assay: Inhibition of SK3/Orai1 in human MDA-MB-435 cells harboring SK3 shRNA assessed as reduction in Ca2+ influx at 300 nM measured after 1 hr by Fura2-AM dye based fluorescence assay relative to control; assay type: cell-based; in short: as §3
# [18] = system: MDA-MB-435; assay: Effect on calcium influx in human MDA-MB-435 cells harboring siRNA and siCTL at 300 nM measured after 1 hr by Fura2-AM dye based fluorescence assay; assay type: functional, cell-based; in short: as §3
# [19] = system: MDA-MB-435; assay: Antimetastatic activity against human MDA-MB-435 cells assessed as reduction in cell migration at 100 to 300 nM after 24 hrs by crystal violet staining based assay relative to control; design: scale not given: the % may be the effect or the level left; conditions: dose 100-300 nM
# [20] = biological target: Small conductance calcium-activated potassium channel protein 3 (Homo sapiens) (UniProt Q9UGI6); assay: Inhibition of SK3 in human MDA-MB-435 cells harboring SK3 shRNA assessed as reduction in Ca2+ influx at 300 nM measured after 1 hr by Fura2-AM dye based fluorescence assay; assay type: cell-based; in short: as §3
# [21] = system: MDA-MB-435; assay: Antimetastatic activity against human MDA-MB-435 cells harboring shRNA assessed as reduction in cell migration at 100 to 300 nM after 24 hrs […]; assay type: functional, cell-based; conditions: dose 100-300 nM
# [22] = biological target: Small conductance calcium-activated potassium channel protein 3 (Homo sapiens) (UniProt Q9UGI6); assay: Inhibition of SK3 (unknown origin) expressed in HEK293 cells assessed as reduction in channel current at 2 uM with 0 mV holding potential measured within 10 secs by patch clamp electrophysiological method relative to control; assay type: cell-based; conditions: time 10.0 sec; in short: as §4
# [23] = system: MDA-MB-435; assay: Effect on calcium influx in human MDA-MB-435 cells harboring siRNA and siOrai1 at 1 uM measured after 1 hr by Fura2-AM dye based fluorescence assay; assay type: functional, cell-based; in short: as §3
# [24] = biological target: Small conductance calcium-activated potassium channel protein 3 (Homo sapiens) (UniProt Q9UGI6); assay: Inhibition of SK3 in human MDA-MB-435 cells harboring SK3 shRNA assessed as reduction in Ca2+ influx at 1 uM measured after 1 hr by Fura2-AM dye based fluorescence assay; assay type: cell-based; in short: as §3
# [25] = system: MDA-MB-435; assay: Antimetastatic activity against human MDA-MB-435 cells harboring shRNA assessed as reduction in cell migration at 0.3 to 3 uM after 24 hrs by […]; assay type: functional, cell-based; conditions: dose 0.3-3 µM
# [26] = system: MDA-MB-435; assay: Antimetastatic activity against human MDA-MB-435 cells harboring SK3 shRNA assessed as reduction in cell migration after 24 hrs by […]; assay type: functional, cell-based
# [27] = biological target: Small conductance calcium-activated potassium channel protein 3 (Homo sapiens) (UniProt Q9UGI6); assay: Inhibition of SK3 (unknown origin) expressed in HEK293 cells assessed as reduction in channel current at 10 uM with 0 mV holding potential measured within 100 secs by patch clamp electrophysiological method relative to control; assay type: cell-based; conditions: time 100.0 sec; in short: as §4
# [28] = biological target: Small conductance calcium-activated potassium channel protein 3 (Homo sapiens) (UniProt Q9UGI6); assay: Inhibition of SK3 (unknown origin) expressed in HEK293 cells assessed as reduction in channel current at 10 uM with 0 mV holding potential in presence of -apamin by patch clamp electrophysiological method; assay type: cell-based; in short: as §4
# [29] = system: MDA-MB-435; assay: Effect on calcium influx in human MDA-MB-435 cells harboring siRNA and siCTL at 1 uM measured after 1 hr by Fura2-AM dye based fluorescence assay; assay type: functional, cell-based; in short: as §3
# [30] = biological target: Small conductance calcium-activated potassium channel protein 3 (Homo sapiens) (UniProt Q9UGI6); assay: Inhibition of SK3 (unknown origin) expressed in HEK293 cells assessed as reduction in channel current at 10 uM with 0 mV holding potential by patch clamp electrophysiological method; assay type: cell-based; in short: as §4
# [31] = system: MDA-MB-435; assay: Antimetastatic activity against human MDA-MB-435 cells harboring shRNA assessed as reduction in cell migration at 3 uM after 24 hrs by […] relative to control; assay type: functional; design: scale not given: the % may be the effect or the level left
# [32] = system: MDA-MB-435; assay: Inhibition of SK3/Orai1 in human MDA-MB-435 cells harboring SK3 shRNA assessed as reduction in Ca2+ influx at 1 uM measured after 1 hr by Fura2-AM dye based fluorescence assay; assay type: cell-based; in short: as §3
SMILES,mortality [1] [%],mortality [2] [%],IC50 at 48 h [3] [µM],IC50 at 48 h [4] [µM],IC50 at 48 h [5] [µM],IC50 at 48 h [6] [µM],IC50 at 48 h [7] [µM],IC50 at 48 h [8] [µM],IC50 at 48 h [9] [µM],IC50 at 48 h [10] [µM],mortality [11] [%],further results
CCCCCCCCCCCCCCCCCCCC(Cc1ccccn1)OC (stereo not drawn),20,20,,,,,,,,,,
CCCCCCCCCCCCCCCCCCC[C@@H](O)C[C@@H]1C=CCCN1C,30,20,> 25,> 25,> 25,> 25,> 25,> 25,> 25,> 25,,
CCCCCCCC/C=C\CCCCCCCC(Cc1ccccn1)OC (stereo not drawn),25,20,,,,,,,,,,
CCCCCCCC/C=C\CCCCCCC[C@H](O)C[C@@H]1C=CCCN1C,40,30,24,6,14,15,> 25,25,18,19,,
CCCCCCCCCCCCCCCCC[C@@H](O)C[C@@H]1CCCCN1C,,0,,,,,,,,,35,
CCCCCCCCCCCCCCCCCCCC(O)Cc1ccccn1 (stereo not drawn),20,20,,,,,,,,,,
CCCCCCCCCCCCCCCCCCC[C@H](O)C[C@@H]1C=CCCN1C,30,30,> 25,14,> 25,> 25,> 25,> 25,> 25,> 25,,
CCCCCCCCCCCCCCCCC[C@@H](C[C@@H]1C=CCCN1C)OC(C)=O,,0,> 25,9,22,24,> 25,24,> 25,26,20,
CCCCCCCCCCCCCCCCC[C@H](O)C[C@@H]1C=CCCN1C,,0,> 25,16,> 25,> 25,> 25,> 25,> 25,> 25,0,Activity [12]: <=60%; inhibition [13]: inactive; Activity [14]: inactive; inhibition [15]: Active; inhibition [16]: 90%; inhibition [17]: < 40%; Activity [18]: inactive; Activity [19]: <=60%; inhibition [20]: inactive; Activity [21]: inactive; inhibition [22]: 50%
CCCCCCCC/C=C\CCCCCCC[C@H](C[C@@H]1C=CCCN1C)OC(C)=O,,0,10,9,10,9,19,13,15,8,70,Activity [23]: inactive; Activity [12]: 40%; inhibition [24]: inactive; Activity [25]: inactive; Activity [26]: Dose-dependent effect; inhibition [27]: 50%; inhibition [28]: Active; Activity [29]: inactive; inhibition [30]: 70%; Activity [31]: <=40%; inhibition [32]: Active
CCCCCCCC/C=C\CCCCCCC[C@@H](O)C[C@@H]1C=CCCN1C,80,30,10,8,8,10,9,9,10,7,,
CCCCCCCCCCCCCCCCCCC[C@H](C[C@@H]1C=CCCN1C)OC(C)=O,,0,> 25,17,> 25,> 25,> 25,> 25,> 25,> 25,20,
CCCCCCCC/C=C\CCCCCCCC(O)Cc1ccccn1 (stereo not drawn),25,20,,,,,,,,,,
CCCCCCCCCCCCCCCCC[C@H](C[C@@H]1C=CCCN1C)OC(C)=O,,5,22,9,21,16,> 25,18,19,15,70,
CCCCCCCCCCCCCCCCC[C@@H](O)C[C@@H]1C=CCCN1C,,0,> 25,21,> 25,> 25,> 25,> 25,> 25,> 25,80,
CCCCCCCCCCCCCCCCCC(Cc1ccccn1)OC (stereo not drawn),,0,,,,,,,,,0,
COc1cccc2c1C(=O)c1c(O)c3c(c(O)c1C2=O)C[C@@](O)(C(=O)CO)C[C@@H]3O[C@H]1C[C@H](N)[C@H](O)[C@H](C)O1 [DOXORUBICIN],,,,0.17,,0.12,0.66,0.03,,0.12,,
CCCCCCCCCCCCCCCCCC(O)Cc1ccccn1 (stereo not drawn),,0,,,,,,,,,0,
CCCCCCCCCCCCCCCCCC(Cc1cccc[n+]1C)OC.Cc1ccc(S(=O)(=O)[O-])cc1 (stereo not drawn),,30,,,,,,,,,80,
